From ChEMBL document CHEMBL2321797 (J Med Chem, 2013)
pEC50, pIC50: −log10 of the molar value. Active and inactive are the calls of the source. The rule behind the calls is not given here.

How the values were obtained:
[1] = (§1) Inhibition of HIV1 Envelope glycoprotein-mediated cell-cell fusion expressed in human HL2/3 cells coincubated with human TZM-b1 cells after 6 to 8 hrs by luciferase assay; type: cell-based; settings: Human immunodeficiency virus 1, TZM-b1
TZM-b1 = test: as §1; type: cell-based; settings: Human immunodeficiency virus 1
[2] = system: Human immunodeficiency virus 1; test: Antiviral activity against Human immunodeficiency virus 1 assessed as inhibition of viral replication; type: functional, organism-based
Summary of the method: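 NL4-3 mutant panel (D36G T20-sensitive; five T20-resistant NHR variants) infecting MT-2 cells with peptides at graded concentrations. p24 measured by ELISA on day 4. Run in triplicate as mean ± SD; IC50 and fold change vs D36G.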

| pIC50 [1] | Structure (SMILES) | inhibition (TZM-b1) | other results |
| --- | --- | --- | --- |
| < 4.00 | Cc1ccc(C)n1-c1ccc(OCC(=O)O)c(C(=O)O)c1 | – | – |
| – | Cc1cc(C(=O)O)c(C)n1-c1ccc(C(=O)O)c(O)c1 | inactive | – |
| – | Cc1cc(C(=O)O)c(C)n1-c1ccc(O)c(C(=O)O)c1 | inactive | – |
| – | Cc1ccc(C)n1-c1ccc(O)c(C(=O)O)c1 | – | pEC50 [2]: 6.16 |
| < 4.00 | Cc1ccc(C)n1-c1ccc(C(=O)O)c(OCC(=O)O)c1 | – | – |
